{"source": "ChEMBL document CHEMBL3120088", "about": "“Discovery of selective small molecule type III phosphatidylinositol 4-kinase alpha (PI4KIIIα) inhibitors as anti hepatitis C (HCV) agents” (J Med Chem, 2014)", "key": {"Rattus norvegicus [1]": {"tested_on": "Rattus norvegicus", "assay": "Dose normalized AUC in Sprague-Dawley rat at 5 mg/kg, po", "format": "ADME, organism-based", "set-up": "dose 5 mg/kg, route oral", "settings": "in vivo", "how_it_was_run": "(§1)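 Rats were given a single dose of compound formulated in DMSO/cyclodextrin, either intravenously at 1 mg/kg or orally at 5 mg/kg. Each parameter comes from the matching route arm. Dose-normalized AUC is expressed as h kg ng mL⁻¹ mg⁻¹.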"}, "Rattus norvegicus [2]": {"tested_on": "Rattus norvegicus", "assay": "Dose normalized AUC in Sprague-Dawley rat at 1 mg/kg, iv", "format": "ADME, organism-based", "set-up": "dose 1 mg/kg, route intravenous", "settings": "in vivo", "how_it_was_run": "as §1"}, "[3]": {"assay": "(§2) Volume of distribution at steady state in Sprague-Dawley rat at 1 mg/kg, iv", "format": "ADME, organism-based", "set-up": "dose 1 mg/kg, route intravenous", "settings": "Sprague-Dawley, in vivo, read-out: Vdss", "how_it_was_run": "as §1"}, "Rattus norvegicus [4]": {"tested_on": "Rattus norvegicus", "assay": "Half life in Sprague-Dawley rat at 1 mg/kg, iv", "format": "ADME, organism-based", "set-up": "dose 1 mg/kg, route intravenous", "settings": "in vivo", "how_it_was_run": "as §1"}, "[5]": {"assay": "Clearance in Sprague-Dawley rat at 1 mg/kg, iv", "format": "ADME, organism-based", "set-up": "dose 1 mg/kg, route intravenous", "settings": "in vivo", "how_it_was_run": "as §1"}, "[6]": {"assay": "Thermodynamic stability of the compound in DMSO assessed as interconversion at 80 degC after 6 days", "format": "physicochemical", "settings": "144 h"}, "[7]": {"assay": "Thermodynamic stability of the compound in DMSO assessed as decomposition at 80 degC after 6 days", "format": "physicochemical", "settings": "144 h"}, "[8]": {"assay": "(§3) Oral bioavailability in Sprague-Dawley rat at 5 mg/kg", "format": "ADME, organism-based", "settings": "Sprague-Dawley, in vivo", "how_it_was_run": "as §1"}, "[9]": {"assay": "(§4) Tmax in Sprague-Dawley rat at 5 mg/kg, po", "format": "ADME, organism-based", "set-up": "dose 5 mg/kg, route oral", "settings": "Sprague-Dawley, in vivo", "how_it_was_run": "as §1"}, "[10]": {"assay": "(§5) Half life in Sprague-Dawley rat at 5 mg/kg, po", "format": "ADME, organism-based", "set-up": "dose 5 mg/kg, route oral", "settings": "Sprague-Dawley, in vivo", "how_it_was_run": "as §1"}, "Rattus norvegicus [11]": {"tested_on": "Rattus norvegicus", "assay": "Cmax in Sprague-Dawley rat at 5 mg/kg, po", "format": "ADME, organism-based", "set-up": "dose 5 mg/kg, route oral", "settings": "in vivo", "how_it_was_run": "as §1"}, "Hepatitis C virus [12]": {"tested_on": "Hepatitis C virus", "assay": "Antiviral activity against Hepatitis C virus genotype 2a expressed in human Huh-7 Lunet cells after 48 hrs by luciferase reporter gene assay", "format": "functional, organism-based, Hepacivirus hominis", "settings": "huh-7"}, "Hepatitis C virus [13]": {"tested_on": "Hepatitis C virus", "assay": "Antiviral activity against Hepatitis C virus genotype 1b expressed in ET cells after 48 hrs by luciferase reporter gene assay", "format": "functional, organism-based, Hepacivirus hominis", "settings": "et"}, "Hepatitis C virus [14]": {"tested_on": "Hepatitis C virus", "assay": "Antiviral activity against Hepatitis C virus genotype 1a expressed in ET cells after 48 hrs by luciferase reporter gene assay", "format": "functional, organism-based, Hepacivirus hominis, subtype 1a", "settings": "et"}, "[15]": {"assay": "Inhibition of PI3Kdelta (1 to 1044)/6xHis-tagged p85 (1 to 724) (unknown origin) using diC8-PIP2 as substrate preincubated for 30 mins followed by substrate addition measured after 45 to 60 mins", "set-up": "species or system Homo sapiens"}, "[16]": {"assay": "Inhibition of PI3Kbeta (1 to 1070)/6xHis-tagged p85 (1 to 724) (unknown origin) using diC8-PIP2 as substrate preincubated for 30 mins followed by substrate addition measured after 45 to 60 mins", "set-up": "species or system Homo sapiens"}, "[17]": {"assay": "Inhibition of PI3Kalpha (1 to 1068)/6xHis-tagged p85 (1 to 724) (unknown origin) using diC8-PIP2 as substrate preincubated for 30 mins followed by substrate addition measured after 45 to 60 mins", "set-up": "species or system Homo sapiens"}, "[18]": {"assay": "Inhibition of 6xHis-tagged PI4K-beta (13 to 828) 316 to 330 deletion mutant (unknown origin) using D-myo-phosphatidylinositol as substrate preincubated for 30 mins followed by substrate addition measured after 180 mins by luminescence assay", "set-up": "species or system Homo sapiens"}, "[19]": {"target": "Phosphatidylinositol 4-kinase alpha (Homo sapiens, UniProt P42356)", "sequence (P42356 whole entry)": "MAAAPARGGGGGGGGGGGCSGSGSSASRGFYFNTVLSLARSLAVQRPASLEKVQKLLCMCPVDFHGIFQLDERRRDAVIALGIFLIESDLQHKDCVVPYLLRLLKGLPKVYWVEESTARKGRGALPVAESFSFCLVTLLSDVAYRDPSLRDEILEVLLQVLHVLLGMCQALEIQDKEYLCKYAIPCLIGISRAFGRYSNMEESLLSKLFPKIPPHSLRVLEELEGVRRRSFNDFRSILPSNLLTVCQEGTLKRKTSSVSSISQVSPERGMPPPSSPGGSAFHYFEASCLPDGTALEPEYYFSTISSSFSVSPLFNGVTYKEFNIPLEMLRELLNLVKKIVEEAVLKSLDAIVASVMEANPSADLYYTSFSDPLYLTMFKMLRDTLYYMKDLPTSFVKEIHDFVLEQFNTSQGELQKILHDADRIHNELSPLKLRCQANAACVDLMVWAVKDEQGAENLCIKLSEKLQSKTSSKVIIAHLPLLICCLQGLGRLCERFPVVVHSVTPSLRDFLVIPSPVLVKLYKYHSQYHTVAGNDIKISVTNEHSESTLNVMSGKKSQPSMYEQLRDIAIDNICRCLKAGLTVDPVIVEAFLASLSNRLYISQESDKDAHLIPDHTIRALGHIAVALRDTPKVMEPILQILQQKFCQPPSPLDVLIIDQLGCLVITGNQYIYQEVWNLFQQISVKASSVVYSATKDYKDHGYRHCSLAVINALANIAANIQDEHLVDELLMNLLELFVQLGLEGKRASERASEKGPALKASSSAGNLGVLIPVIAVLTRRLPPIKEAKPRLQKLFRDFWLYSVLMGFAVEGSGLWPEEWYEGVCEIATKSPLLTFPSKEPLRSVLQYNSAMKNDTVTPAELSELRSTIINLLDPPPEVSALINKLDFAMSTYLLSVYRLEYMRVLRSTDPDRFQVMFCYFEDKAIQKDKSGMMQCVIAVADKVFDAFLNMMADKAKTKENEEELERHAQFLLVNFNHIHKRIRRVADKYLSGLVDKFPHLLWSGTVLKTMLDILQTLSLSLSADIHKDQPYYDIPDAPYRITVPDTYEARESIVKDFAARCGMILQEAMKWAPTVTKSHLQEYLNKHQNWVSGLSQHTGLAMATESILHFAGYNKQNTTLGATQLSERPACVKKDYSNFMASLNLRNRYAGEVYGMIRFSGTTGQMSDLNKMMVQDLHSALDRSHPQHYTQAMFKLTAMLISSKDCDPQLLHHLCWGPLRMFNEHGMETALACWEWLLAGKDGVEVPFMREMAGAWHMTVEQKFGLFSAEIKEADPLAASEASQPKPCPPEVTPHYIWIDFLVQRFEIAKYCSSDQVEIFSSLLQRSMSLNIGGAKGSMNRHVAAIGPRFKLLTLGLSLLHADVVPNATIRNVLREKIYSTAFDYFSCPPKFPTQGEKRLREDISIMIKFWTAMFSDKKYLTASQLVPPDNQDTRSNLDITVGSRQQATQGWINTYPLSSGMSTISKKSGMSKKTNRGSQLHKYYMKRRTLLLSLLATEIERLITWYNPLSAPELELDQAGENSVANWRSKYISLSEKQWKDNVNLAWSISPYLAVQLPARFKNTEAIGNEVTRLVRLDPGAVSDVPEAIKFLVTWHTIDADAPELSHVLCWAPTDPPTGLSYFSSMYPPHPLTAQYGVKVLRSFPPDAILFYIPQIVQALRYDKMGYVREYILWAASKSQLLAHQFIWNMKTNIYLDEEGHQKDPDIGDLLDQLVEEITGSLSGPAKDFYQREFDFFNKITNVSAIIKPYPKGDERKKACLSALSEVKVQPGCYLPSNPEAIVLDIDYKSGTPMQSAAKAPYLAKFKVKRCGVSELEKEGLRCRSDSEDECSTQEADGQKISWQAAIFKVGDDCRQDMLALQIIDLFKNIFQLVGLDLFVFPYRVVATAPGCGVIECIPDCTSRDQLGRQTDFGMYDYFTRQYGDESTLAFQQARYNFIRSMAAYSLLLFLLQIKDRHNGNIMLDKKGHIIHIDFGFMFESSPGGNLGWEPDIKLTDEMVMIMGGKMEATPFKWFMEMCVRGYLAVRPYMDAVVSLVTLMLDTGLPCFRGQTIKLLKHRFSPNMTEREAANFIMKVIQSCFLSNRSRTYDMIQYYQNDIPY", "assay": "Inhibition of GST-tagged PI4K-alpha (1 to 2044) (unknown origin) using D-myo-phosphatidylinositol as substrate preincubated for 30 mins followed by substrate addition measured after 180 mins by luminescence assay"}, "[20]": {"target": "Phosphatidylinositol 4,5-bisphosphate 3-kinase catalytic subunit gamma isoform (Homo sapiens, UniProt P48736)", "sequence (P48736 whole entry, canonical isoform)": "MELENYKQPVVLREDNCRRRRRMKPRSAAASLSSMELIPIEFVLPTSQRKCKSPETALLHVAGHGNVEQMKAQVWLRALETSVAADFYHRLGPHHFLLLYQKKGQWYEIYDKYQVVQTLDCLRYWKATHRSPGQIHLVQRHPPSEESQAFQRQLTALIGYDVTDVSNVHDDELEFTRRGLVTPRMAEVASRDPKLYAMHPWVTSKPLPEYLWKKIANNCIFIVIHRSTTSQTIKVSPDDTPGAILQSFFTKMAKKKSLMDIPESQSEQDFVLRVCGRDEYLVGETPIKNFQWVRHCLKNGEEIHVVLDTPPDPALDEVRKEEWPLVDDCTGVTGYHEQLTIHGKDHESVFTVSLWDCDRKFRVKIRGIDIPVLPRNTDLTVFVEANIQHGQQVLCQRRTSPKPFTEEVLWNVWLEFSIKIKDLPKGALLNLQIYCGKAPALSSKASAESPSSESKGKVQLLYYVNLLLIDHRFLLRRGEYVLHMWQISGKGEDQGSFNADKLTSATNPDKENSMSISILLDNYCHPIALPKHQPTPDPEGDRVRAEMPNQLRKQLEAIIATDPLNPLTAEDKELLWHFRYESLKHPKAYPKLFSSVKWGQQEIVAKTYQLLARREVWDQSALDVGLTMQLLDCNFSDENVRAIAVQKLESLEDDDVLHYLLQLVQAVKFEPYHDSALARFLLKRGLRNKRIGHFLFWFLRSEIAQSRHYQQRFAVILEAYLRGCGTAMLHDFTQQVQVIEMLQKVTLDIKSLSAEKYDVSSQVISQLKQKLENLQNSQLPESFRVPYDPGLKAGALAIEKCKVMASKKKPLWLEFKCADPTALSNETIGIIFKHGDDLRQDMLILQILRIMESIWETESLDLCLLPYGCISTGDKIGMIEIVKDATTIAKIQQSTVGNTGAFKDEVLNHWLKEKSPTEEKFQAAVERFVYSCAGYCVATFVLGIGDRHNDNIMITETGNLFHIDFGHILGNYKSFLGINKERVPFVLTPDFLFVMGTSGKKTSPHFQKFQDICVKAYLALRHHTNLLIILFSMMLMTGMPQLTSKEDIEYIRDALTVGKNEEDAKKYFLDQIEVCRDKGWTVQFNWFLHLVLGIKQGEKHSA"}, "Mus musculus [21]": {"tested_on": "Mus musculus", "assay": "Toxicity in mouse assessed as pathological changes in spleen at 40 mg/kg/day", "format": "organism-based", "settings": "in vivo", "how_it_was_run": "(§6)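 Mouse repeat-dose toxicity study: 40 mg/kg/day given daily for 14 days. Endpoints were morbidity, mortality, test-article-related changes in stomach, thymus and spleen, and clinical pathology parameters.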"}, "Mus musculus [22]": {"tested_on": "Mus musculus", "assay": "Toxicity in mouse assessed as pathological changes in thymus at 40 mg/kg/day", "format": "organism-based", "settings": "in vivo", "how_it_was_run": "as §6"}, "Mus musculus [23]": {"tested_on": "Mus musculus", "assay": "Toxicity in mouse assessed as pathological changes in stomach at 40 mg/kg/day", "format": "organism-based", "settings": "in vivo", "how_it_was_run": "as §6"}, "Mus musculus [24]": {"tested_on": "Mus musculus", "assay": "Toxicity in mouse assessed as mortality at 40 mg/kg/day", "format": "organism-based", "settings": "in vivo", "how_it_was_run": "as §6"}, "Mus musculus [25]": {"tested_on": "Mus musculus", "assay": "Toxicity in mouse assessed as morbidity at 40 mg/kg/day", "format": "organism-based", "settings": "in vivo", "how_it_was_run": "as §6"}, "[26]": {"assay": "Toxicity in mouse after 14 days", "format": "organism-based", "settings": "in vivo", "how_it_was_run": "as §6"}, "Rattus norvegicus [27]": {"tested_on": "Rattus norvegicus", "assay": "as §2", "format": "ADME, organism-based", "set-up": "dose 1 mg/kg, route intravenous", "settings": "in vivo", "how_it_was_run": "as §1"}, "Rattus norvegicus [28]": {"tested_on": "Rattus norvegicus", "assay": "as §3", "format": "ADME, organism-based", "settings": "in vivo", "how_it_was_run": "as §1"}, "Rattus norvegicus [29]": {"tested_on": "Rattus norvegicus", "assay": "as §4", "format": "ADME, organism-based", "set-up": "dose 5 mg/kg, route oral", "settings": "in vivo", "how_it_was_run": "as §1"}, "Rattus norvegicus [30]": {"tested_on": "Rattus norvegicus", "assay": "as §5", "format": "ADME, organism-based", "set-up": "dose 5 mg/kg, route oral", "settings": "in vivo", "how_it_was_run": "as §1"}}}
{"smiles": "COc1ncc(-c2ccc3nc(N)n(-c4ccccc4C(F)(F)F)c(=O)c3c2)cc1S(=O)(=O)Nc1ccc(F)cc1F", "note": "(atropisomer aR)", "values": [{"measurement": "AUC/dose", "setting": "Rattus norvegicus [1]", "value": 9985, "unit": "kg·ng·h/mL/mg"}, {"measurement": "AUC/dose", "setting": "Rattus norvegicus [2]", "value": 7113, "unit": "kg·ng·h/mL/mg"}, {"measurement": "Vd", "setting": "[3]", "value": 0.55, "unit": "L/kg"}, {"measurement": "t1/2", "setting": "Rattus norvegicus [4]", "value": 3.5, "unit": "h"}, {"measurement": "clearance", "setting": "[5]", "value": 2.5, "unit": "mL/min/kg"}, {"measurement": "Stability", "setting": "[6]", "value": "Stable"}, {"measurement": "Stability", "setting": "[7]", "value": "Stable"}, {"measurement": "bioavailability", "setting": "[8]", "value": "> 100", "unit": "%"}, {"measurement": "Tmax", "setting": "[9]", "value": 3, "unit": "h"}, {"measurement": "half-life", "setting": "[10]", "value": 2.7, "unit": "h"}, {"measurement": "Cmax", "setting": "Rattus norvegicus [11]", "value": 4429, "unit": "ng/mL"}, {"measurement": "pIC50", "setting": "Hepatitis C virus [12]", "value": 7.1}, {"measurement": "pIC50", "setting": "Hepatitis C virus [13]", "value": 7.8}, {"measurement": "pIC50", "setting": "Hepatitis C virus [14]", "value": 6.9}, {"measurement": "pIC50", "setting": "[15]", "value": 5}, {"measurement": "pIC50", "setting": "[16]", "value": 4.8}, {"measurement": "pIC50", "setting": "[17]", "value": 5.5}, {"measurement": "pIC50", "setting": "[18]", "value": 5.3}, {"measurement": "IC50", "setting": "[19]", "value": 126, "unit": "nM"}, {"measurement": "IC50", "setting": "[20]", "value": 3160, "unit": "nM"}]}
{"smiles": "COc1ncc(-c2ccc3nc(N)n(-c4ccccc4C(F)(F)F)c(=O)c3c2)cc1S(=O)(=O)Nc1ccc(F)cc1F", "note": "(atropisomer aS)", "values": [{"measurement": "Activity", "setting": "Mus musculus [21]", "value": "Toxic"}, {"measurement": "Activity", "setting": "Mus musculus [22]", "value": "Toxic"}, {"measurement": "Activity", "setting": "Mus musculus [23]", "value": "Toxic"}, {"measurement": "Activity", "setting": "Mus musculus [24]", "value": "Toxic"}, {"measurement": "Activity", "setting": "Mus musculus [25]", "value": "Toxic"}, {"measurement": "MTD at 336 h", "setting": "[26]", "value": 50, "unit": "mg/kg"}, {"measurement": "AUC/dose", "setting": "Rattus norvegicus [1]", "value": 3626, "unit": "kg·ng·h/mL/mg"}, {"measurement": "AUC/dose", "setting": "Rattus norvegicus [2]", "value": 3695, "unit": "kg·ng·h/mL/mg"}, {"measurement": "Vdss", "setting": "Rattus norvegicus [27]", "value": 0.34, "unit": "L/kg"}, {"measurement": "t1/2", "setting": "Rattus norvegicus [4]", "value": 1.3, "unit": "h"}, {"measurement": "F", "setting": "Rattus norvegicus [28]", "value": 98, "unit": "%"}, {"measurement": "Tmax", "setting": "Rattus norvegicus [29]", "value": 4.25, "unit": "h"}, {"measurement": "t1/2", "setting": "Rattus norvegicus [30]", "value": 4, "unit": "h"}, {"measurement": "Cmax", "setting": "Rattus norvegicus [11]", "value": 1556, "unit": "ng/mL"}, {"measurement": "pIC50", "setting": "Hepatitis C virus [12]", "value": 7.9}, {"measurement": "pIC50", "setting": "Hepatitis C virus [13]", "value": 8.6}, {"measurement": "pIC50", "setting": "Hepatitis C virus [14]", "value": 7.9}, {"measurement": "pIC50", "setting": "[15]", "value": 5.6}, {"measurement": "pIC50", "setting": "[16]", "value": 5.1}, {"measurement": "pIC50", "setting": "[17]", "value": 5.6}, {"measurement": "pIC50", "setting": "[18]", "value": 6}, {"measurement": "IC50", "setting": "[19]", "value": 5.01, "unit": "nM"}, {"measurement": "IC50", "setting": "[20]", "value": 2510, "unit": "nM"}]}
